Measured values reported in ChEMBL document CHEMBL1240423, “Synthesis and evaluation of quinazolinone derivatives as inhibitors of NF-kappaB, AP-1 mediated transcription and eIF-4E mediated translational activation: inhibitors of multi-pathways involve in cancer” (Eur J Med Chem, 2010).

Key:
HEK293 [1] = experiment: Inhibition of NF-kappaB expressed in HEK293 cells assessed as inhibition of TNF-alpha-induced transcriptional activation at 1 uM treated 24 hrs before TNFalpha challenge by luciferase reporter gene assay relative to control; assay type: cell-based
In short: (§1)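 Luciferase reporter screen with each sample in triplicate in two or three independent experiments. Values are the average of those experiments. Rapamycin served as the reference eIF-4E inhibitor.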

[2] = biological target: Transcription factor Jun (Homo sapiens) (UniProt P05412); experiment: Inhibition of AP1 expressed in HEK293 cells assessed as inhibition of PMA-induced transcriptional activation at 1 uM treated 24 hrs before PMA challenge by luciferase reporter gene assay relative to control; assay type: cell-based; in short: as §1
Transcription factor Jun (Homo sapiens), sequence (P05412 whole entry): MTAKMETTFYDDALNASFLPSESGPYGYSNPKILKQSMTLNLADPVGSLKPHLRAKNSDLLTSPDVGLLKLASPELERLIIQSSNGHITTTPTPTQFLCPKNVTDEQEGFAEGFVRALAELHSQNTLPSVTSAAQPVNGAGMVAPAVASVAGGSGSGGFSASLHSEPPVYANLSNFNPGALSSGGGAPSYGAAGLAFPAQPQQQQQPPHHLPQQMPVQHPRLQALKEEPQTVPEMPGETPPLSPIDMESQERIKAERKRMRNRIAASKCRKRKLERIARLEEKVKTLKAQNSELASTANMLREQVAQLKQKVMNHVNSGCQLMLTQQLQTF

[3] = biological target: Eukaryotic translation initiation factor 4E (Homo sapiens) (UniProt P06730); experiment: Inhibition of eIF-4E expressed in human FaDu cells assessed as inhibition of translational activation at 1 uM by luciferase reporter gene assay relative to control; assay type: cell-based; in short: as §1
Eukaryotic translation initiation factor 4E (Homo sapiens), sequence (P06730 whole entry): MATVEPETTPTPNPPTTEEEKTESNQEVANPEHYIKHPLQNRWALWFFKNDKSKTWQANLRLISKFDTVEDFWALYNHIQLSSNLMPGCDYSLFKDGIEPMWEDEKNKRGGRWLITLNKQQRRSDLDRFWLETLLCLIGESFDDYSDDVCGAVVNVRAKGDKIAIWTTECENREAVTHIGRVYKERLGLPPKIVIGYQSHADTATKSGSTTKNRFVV

[4] = Inhibition of NF-kappaB expressed in HEK293 cells assessed as inhibition of TNF-alpha-induced transcriptional activation treated 24 hrs before TNFalpha challenge by luciferase reporter gene assay; assay type: cell-based
In short: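 Six-point dose response […] in ½-log steps, screened as in the primary reporter assay. IC50 calculated from the dose-response data.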

HEK293 [5] = experiment: Inhibition of NF-kappaB expressed in HEK293 cells assessed as inhibition of TNF-alpha-induced transcriptional activation at 3.3 uM treated 2 hrs before TNFalpha challenge measured after 24 hrs by luciferase reporter gene assay relative to control; assay type: cell-based
In short: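 Stably transfected NF-κB reporter cells plated, then after 24 h pretreated with compound at six concentrations for 2 h before 20 ng/ml TNF-α induction. Cells later lysed, luciferase activity read and normalized.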

[6] = Inhibition of NF-kappaB expressed in HEK293 cells assessed as inhibition of TNF-alpha-induced transcriptional activation treated 2 hrs before TNFalpha challenge measured after 24 hrs by luciferase reporter gene assay; assay type: cell-based
In short: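 Stably transfected NF-κB luciferase reporter cells were plated, and 24 h later given test compound at six concentrations for 2 h. TNF-α was then added at 20 ng/ml to induce transcription. Cells were then lysed, luciferase activity was recorded, and values were normalised.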

FaDu = experiment: Cytotoxicity against human FADU cells assessed as growth inhibition at 3.3 uM by MTT assay; assay type: functional

SMILES | inhibition [2] [%] | inhibition [3] [%] | IC50 [4] [µM] | inhibition (HEK293 [1]) [%] | inhibition (HEK293 [5]) [%] | IC50 [6] [µM] | inhibition at 3.3 µM (FaDu) [%]
O=c1c2ccccc2nc(-c2sc(Nc3ccccc3)nc2-c2ccccc2)n1-c1ccccc1 | 51 | 37 | – | 71 | – | – | –
COc1ccc(-n2c(-c3sc(Nc4ccccc4)nc3-c3ccccc3)nc3ccccc3c2=O)cc1 | 19 | 16 | – | 63 | – | – | –
O=c1c2ccccc2nc(-c2sc(Nc3ccc(Cl)cc3)nc2-c2ccccc2)n1-c1ccccc1 | 57 | – | – | 71 | – | – | –
COc1ccc(-n2c(-c3sc(Nc4ccc(Cl)cc4)nc3-c3ccccc3)nc3ccccc3c2=O)cc1 | 59 | 32 | 20 | 46 | > 70 | – | –
CCOC(=O)Nc1nc(-c2ccccc2)c(-c2nc3ccccc3c(=O)n2-c2ccc(OC)cc2)s1 | 34 | 15 | – | 29 | – | – | –
CNc1nc(-c2ccccc2)c(-c2nc3ccccc3c(=O)n2-c2ccccc2)s1 | 58 | 33 | – | 71 | – | – | –
CCOC(=O)Nc1nc(C)c(-c2nc3ccccc3c(=O)n2-c2ccc(Cl)cc2)s1 | 30 | 50 | 16 | 54 | > 70 | – | –
O=C(Nc1nc(-c2ccccc2)c(-c2nc3ccccc3c(=O)n2-c2ccc(Cl)cc2)s1)c1ccccc1 | 36 | 39 | – | 73 | – | – | –
O=C(Nc1nc(-c2ccccc2)c(-c2nc3ccccc3c(=O)n2-c2ccccc2)s1)c1ccccc1 | 26 | 30 | – | 43 | – | – | –
COc1ccc(-n2c(-c3sc(NC(=O)c4ccccc4)nc3-c3ccccc3)nc3ccccc3c2=O)cc1 | 8 | 31 | – | 12 | – | – | –
CNc1nc(C)c(-c2nc3ccccc3c(=O)n2-c2ccc(Cl)cc2)s1 | – | 61 | 12 | 80 | – | 3.3 | 20
CCOC(=O)Nc1nc(-c2ccccc2)c(-c2nc3ccccc3c(=O)n2-c2ccccc2)s1 | 7 | – | > 10 | 32 | – | – | –

More lines, main results first:

inhibition [2] [%] | inhibition [3] [%] | IC50 [4] [µM] | SMILES | inhibition (HEK293 [1]) [%] | inhibition (HEK293 [5]) [%] | IC50 [6] [µM] | inhibition at 3.3 µM (FaDu) [%]
39 | 38 | – | O=c1c2ccccc2nc(-c2sc(Nc3ccccc3)nc2-c2ccccc2)n1-c1ccc(Cl)cc1 | 67 | – | – | –
29 | 67 | – | Cc1nc(Nc2ccccc2)sc1-c1nc2ccccc2c(=O)n1-c1ccc(Cl)cc1 | 66 | – | 5.5 | –
75 | 26 | 15 | Cc1nc(Nc2ccc(Cl)cc2)sc1-c1nc2ccccc2c(=O)n1-c1ccc(Cl)cc1 | 79 | – | – | –
20 | 18 | – | CCOC(=O)Nc1nc(-c2ccccc2)c(-c2nc3ccccc3c(=O)n2-c2ccc(Cl)cc2)s1 | 24 | – | – | –
67 | 40 | > 250 | CNc1nc(-c2ccccc2)c(-c2nc3ccccc3c(=O)n2-c2ccc(Cl)cc2)s1 | 72 | – | – | –
47 | 34 | 3.3 | O=c1c2ccccc2nc(-c2sc(Nc3ccc(Cl)cc3)nc2-c2ccccc2)n1-c1ccc(Cl)cc1 | 62 | > 70 | – | –
